# Reference: ChEMBL document CHEMBL1136250, “N1-benzenesulfonylgramine and N1-benzenesulfonylskatole: novel 5-HT6 receptor ligand templates” (Bioorg Med Chem Lett, 2003)
# Tests used:
# [1] = biological target: 5-hydroxytryptamine receptor 6 (Homo sapiens, UniProt P50406); assay: Binding affinity towards human 5-hydroxytryptamine 6 receptor
# Procedure, shortened: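 Competition binding with [3H]LSD (1 nM final), 90 min at room temperature in 50 mM Tris–Cl, 10 mM MgCl2, 0.1 mM EDTA, pH 7.40; clozapine defines non-specific binding. Test agent 1–10,000 nM; Ki by LIGAND fitting, triplicate determinations.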
# HEK293 = assay: Inhibition of 5-HT stimulated cAMP production in HEK-5-HT6 cells; assay type: functional, cell-based; conditions: Homo sapiens
# Procedure, shortened: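 HEK cells expressing 5-HT6 receptors; the compound was tested alone for agonist-induced cAMP production, and against 5-HT-stimulated cAMP production. IC50 was calculated for inhibition of the 5-HT-stimulated cAMP response.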
# [2] = pA2 value was determined
# 5-hydroxytryptamine receptor 6, sequence (P50406 whole entry): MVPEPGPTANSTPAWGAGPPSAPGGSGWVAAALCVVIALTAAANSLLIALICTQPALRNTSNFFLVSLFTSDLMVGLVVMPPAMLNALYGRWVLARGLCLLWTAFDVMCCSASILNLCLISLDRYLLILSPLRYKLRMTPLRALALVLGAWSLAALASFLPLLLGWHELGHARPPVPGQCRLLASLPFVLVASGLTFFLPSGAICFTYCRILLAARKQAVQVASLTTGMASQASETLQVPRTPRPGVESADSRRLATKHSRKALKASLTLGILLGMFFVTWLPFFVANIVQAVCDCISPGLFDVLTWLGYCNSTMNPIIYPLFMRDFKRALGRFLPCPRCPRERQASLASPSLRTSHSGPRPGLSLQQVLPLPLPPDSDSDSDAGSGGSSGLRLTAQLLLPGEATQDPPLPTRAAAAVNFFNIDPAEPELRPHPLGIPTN
Structure (SMILES),Ki [1] [nM],IC50 (HEK293) [nM],pA2 [2]
CC(=O)Nc1ccc(S(=O)(=O)n2cc(CCN(C)C)c3ccccc32)cc1,27,,
COc1ccc2c(c1)c(CCN(C)Cc1ccccc1)cn2S(=O)(=O)c1ccccc1,43,,
CN(C)CCc1cn(S(=O)(=O)c2ccccc2)c2ccc(O)cc12,28,,
CCN(CC)CCc1cn(S(=O)(=O)c2ccc(NC(C)=O)cc2)c2ccccc12,90,,
COc1ccc2c(c1)c(CCN(C)C)cn2S(=O)(=O)c1ccc(NC(C)=O)cc1,34,,
CCN(CC)CCc1cn(S(=O)(=O)c2ccc(N)cc2)c2ccccc12,0.6,,
CNCCc1cn(S(=O)(=O)c2ccccc2)c2ccc(OC)cc12,23,,
CCN(CC)CCc1cn(S(=O)(=O)c2ccc(NC(C)=O)cc2)c2ccc(OC)cc12,230,,
CCN(CC)CCc1cn(S(=O)(=O)c2ccc(N)cc2)c2ccc(OC)cc12,0.6,,
CN(C)Cc1cn(S(=O)(=O)c2ccccc2)c2ccccc12,,880,
Cc1cn(S(=O)(=O)c2ccc(N)cc2)c2ccccc12,,320,7
CCN(CC)CCc1cn(S(=O)(=O)c2ccccc2)c2ccc(OC)cc12,6.2,,
COc1ccc2c(c1)c(CCN(C)Cc1ccccc1)cn2S(=O)(=O)c1ccc(N)cc1,3,,
